Experimental data from different studies.
Lines come from different studies, so protocols differ.
Target: Mitogen-activated protein kinase kinase kinase 8 (MAP3K8, Homo sapiens, UniProt P41279)

CC(C)(C)c1nc(-c2cccc(NS(=O)(=O)c3c(F)cccc3F)c2F)c(-c2ccnc(N)n2)s1 — remaining activity (enzyme activity, inhibitor, radiometric; 1 µM): 85%
COc1cc2ncnc(Nc3ccc(Oc4ccccc4)c(C)c3C)c2cc1OC — inhibition (enzyme activity, inhibitor; 1 µM): -8%
O=C(CSc1nc2nccnc2c(=O)n1CCc1ccccc1)Nc1nccs1 — inhibition (enzyme activity, inhibitor; 10 µM): 5%
Cc1sc(C(=O)NC2COC2)cc1-n1cc(NC(=O)Nc2c(F)cccc2Cl)cn1 — remaining activity (enzyme activity, inhibitor; 10 µM): 105%
CC(C)(O)[C@H]1CC[C@H](Nc2ccc3ncc(-c4cccc(C(F)(F)F)c4)n3n2)CC1 — remaining activity (enzyme activity, inhibitor; 1 µM): 107%
O=C1NC(=O)c2cc(Nc3ccc(F)cc3)c(Nc3ccc(F)cc3)cc21 — remaining signal (cell-free assay; 0.5 µM): 96.3%
CCCS(=O)(=O)Nc1ccc(F)c(C(=O)c2c[nH]c3ncc(-c4ccc(Cl)cc4)cc23)c1F — inhibition (enzyme activity, inhibitor; 1 µM): < 10%
CC(C)(C)c1nc2c(s1)c1nc(N)ncc1c1ccc(NS(=O)(=O)c3c(F)cccc3F)c(F)c12 — remaining activity (enzyme activity, inhibitor, radiometric; 1 µM): 93%
O=C(Nc1cnn(-c2csc(C(=O)NC3COC3)c2)c1)Nc1ccccc1Cl — remaining activity (enzyme activity, inhibitor; 5 µM): 92.7%
CC/C(=N\NC(=O)NCc1cccc(O)c1)c1ccc(O)c(C)c1O — inhibition (enzyme activity, inhibitor; 0.1 µM): -1.8%
COc1cc2ncnc(Nc3ccc(Oc4ccccc4)cc3C)c2cc1OC — inhibition (enzyme activity, inhibitor; 1 µM): 33%
N#CCCc1ccc2c(c1)-c1[nH]c3ccc([N+](=O)[O-])cc3c1CC(=O)N2 — remaining signal (cell-free assay; 0.5 µM): 87.5%
CS(=O)(=O)Nc1cccc(-c2csc(NC(=O)CSc3nc4nccnc4c(=O)n3CCc3ccccc3)n2)c1 — inhibition (enzyme activity, inhibitor; 10 µM): 4%
CCOc1cc(-c2nncn2C)ccc1Nc1ncc2cc(C)nc(NCC(C)(C)C)c2n1 — inhibition (enzyme activity, inhibitor, FRET; 1 µM): < 15%
